Results on 27 compounds are retold here after publication PMC8122083 (ACS infectious diseases, 2021).

pIC50: −log10 of the molar value. Where two headings read alike, the source gives them in different places.

What all share (type): cell-based
The subject of one data set is H. pylori SS1. Description: H. pylori IC50 dose response. The conditions noted are these: for IC50 / pIC50: Helicobacter pylori; for IC50: SS1, read-out: H. pylori SS1 pIC50 (converted); for fold greater potency than compound 1: H. pylori SS1.
The next data set in a line: Cytotoxicity assay. The conditions noted are these: human, FaDu cells. A digest of the protocol:
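FaDu cells, maintained per ATCC protocols, were seeded in EMEM with 10% FBS at 3 x 10^5 cells/ml and grown 24 h at 37°C, 5% CO2. Medium was replaced with two-fold serial dilutions of test compound in fresh medium for 72 h, then with FBS-free EMEM plus resazurin (final 0.15 mM) for 3-5 h. Fluorescence read at ex 540/em 590 nm. IC50 fitted from percent inhibition versus growth controls, converted to pIC50, and reported as mean ± S.E.M.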

A further data set has as its system H. pylori ATCC 43504. In words: H. pylori IC50 dose response. The following applies: for IC50 / pIC50: Helicobacter pylori; for IC50: ATCC43504, read-out: H. pylori ATCC 43504 pIC50 (converted).
In data set [1] the test system is panel of representative Gram-negative and Gram-positive species, including commensals. In words: MIC against panel of representative Gram-negative and Gram-positive species.
For data set [2], the system named is H. pylori HM-274 resistant isolates. Description: MIC of spontaneous resistant mutants of H. pylori HM-274. The conditions noted are these: two spontaneous mutants selected at twice the MIC of 28.

`C[C@@H](CO)Nc1ncnc2sc(-c3ccccc3)cc12` [Compound 12, (S)-2-((6-phenylthieno[2,3-d]pyrimidin-4-yl)amino)propan-1-ol]: the IC50 in the data set on H. pylori SS1 is 2.51 µM; with H. pylori ATCC 43504 it was 5.01 µM. Further, the IC50 at 72 h in the data set “Cytotoxicity assay” is 251 µM.
In the case of `CCC(CO)Nc1ncnc2sc(-c3ccccc3)cc12` (centres unmarked) [Compound 16, 2-((6-phenylthieno[2,3-d]pyrimidin-4-yl)amino)butan-1-ol], the figures for the IC50 in the data set on H. pylori SS1 and in the data set with H. pylori ATCC 43504 were 0.02 µM and 0.1 µM, respectively. In “Cytotoxicity assay”, this compound gave an IC50 at 72 h of 39.8 µM.
Regarding `Cc1c(-c2ccccc2)sc2ncnc(N[C@@H](CO)c3ccccc3)c12` [Compound 38, (R)-2-((5-methyl-6-phenylthieno[2,3-d]pyrimidin-4-yl)amino)-2-phenylethan-1-ol], the IC50 is 0.0501 µM in the data set on H. pylori SS1 and 0.316 µM in the data set with H. pylori ATCC 43504. Besides, in the data set “Cytotoxicity assay”, the IC50 at 72 h is 20 µM.
Take `Cc1sc2ncnc(N[C@@H](CO)c3ccccc3)c2c1C` [Compound 37, (R)-2-((5,6-dimethylthieno[2,3-d]pyrimidin-4-yl)amino)-2-phenylethan-1-ol]: the figures for the IC50 in the data set on H. pylori SS1 and in the data set with H. pylori ATCC 43504 were 0.631 µM and 6.31 µM, respectively. The compound further registered an IC50 at 72 h in “Cytotoxicity assay” of under 20 µM.
The like results for `c1ccc(-c2cc3c(NCCc4cccnc4)ncnc3s2)cc1` [Compound 22, 6-phenyl-N-(2-(pyridin-3-yl)ethyl)thieno[2,3-d]pyrimidin-4-amine] were, in that order, 3.16 µM, 6.31 µM and 100 µM.
On the same counts, the results for `c1ccc(-c2cc3c(NCCc4ccncc4)ncnc3s2)cc1` [Compound 21, 6-phenyl-N-(2-(pyridin-4-yl)ethyl)thieno[2,3-d]pyrimidin-4-amine] are 1.26 µM, 2.51 µM and 126 µM.
Consider `CC(O)CNc1ncnc2sc(-c3ccccc3)cc12` (centres unmarked) [Compound 11, 1-((6-phenylthieno[2,3-d]pyrimidin-4-yl)amino)propan-2-ol], for which, in the data set with H. pylori SS1, the “fold greater potency than compound 1” value is given as 4 fold and the IC50 is 0.398 µM. The compound also showed an IC50 at 72 h in the data set “Cytotoxicity assay” of 63.1 µM. The “fold increase in potency over compound 1” value in the data set on H. pylori ATCC 43504 (ATCC43504) is reported as “less than 2 fold”. For the same compound, in the data set with H. pylori ATCC 43504, the IC50 is 1 µM.
Broadly, the pIC50 is the negative decadic logarithm of the IC50, by convention in mol/L. Consider `COc1ccc(CCNc2ncnc3sc(-c4ccccc4)cc23)cc1OC` [Compound 19, N-(3,4-dimethoxyphenethyl)-6-phenylthieno[2,3-d]pyrimidin-4-amine], for which the IC50 in the data set on H. pylori SS1 is 0.0398 µM. This compound had an IC50 at 72 h in “Cytotoxicity assay” of 126 µM. Further, in the data set with H. pylori ATCC 43504 (ATCC43504), the “fold improved potency over compound 2” value came out at 11 fold and the pIC50 was 6.80. Besides, the IC50 in the data set with H. pylori ATCC 43504 was 0.158 µM.
In the case of `OC[C@H](Nc1ncnc2scc(-c3ccccc3)c12)c1ccccc1` [Compound 40, (R)-2-phenyl-2-((5-phenylthieno[2,3-d]pyrimidin-4-yl)amino)ethan-1-ol], the IC50 was 0.501 µM with H. pylori SS1 and 3.98 µM in the data set on H. pylori ATCC 43504. In addition, the IC50 at 72 h in the data set “Cytotoxicity assay” is 31.6 µM.
Take `C[C@H](CO)Nc1ncnc2sc(-c3ccccc3)cc12` [Compound 13, (R)-2-((6-phenylthieno[2,3-d]pyrimidin-4-yl)amino)propan-1-ol]: in the data set with H. pylori SS1, the “fold greater potency than compound 1” value turned out to be 56 fold and the IC50 was 0.0316 µM. This compound had an IC50 at 72 h in the data set “Cytotoxicity assay” of 31.6 µM. Moreover, the IC50 in the data set on H. pylori ATCC 43504 is 0.158 µM.
On to `CC(C)C(CO)Nc1ncnc2sc(-c3ccccc3)cc12` (centres unmarked) [Compound 18, 3-methyl-2-((6-phenylthieno[2,3-d]pyrimidin-4-yl)amino)butan-1-ol], for which the IC50 in the data set on H. pylori SS1 is 0.794 µM; in the data set on H. pylori ATCC 43504, 3.16 µM. The IC50 at 72 h in “Cytotoxicity assay” is 50.1 µM.
The like results for `Cc1sc2ncnc(N[C@@H](CO)c3ccccc3)c2c1-c1ccccc1` [Compound 39, (R)-2-((6-methyl-5-phenylthieno[2,3-d]pyrimidin-4-yl)amino)-2-phenylethan-1-ol] were, in that order, 7.94 µM, 15.8 µM and 126 µM.
The like results for `Cc1ccc(CCNc2ncnc3sc(-c4ccccc4)cc23)cc1C` [Compound 20, N-(3,4-dimethylphenethyl)-6-phenylthieno[2,3-d]pyrimidin-4-amine] were, in that order, 0.501 µM, 0.0794 µM and under 15.8 µM.
`COc1ccc([C@@H](CO)Nc2ncnc3sc(-c4ccccc4)cc23)cc1` [Compound 27, (S)-2-(4-methoxyphenyl)-2-((6-phenylthieno[2,3-d]pyrimidin-4-yl)amino)ethan-1-ol]: the results for the negative logarithm of the IC50 (pIC50) in the data set on H. pylori SS1 (SS1) and with H. pylori ATCC 43504 (ATCC43504) were 6.96 and 7.28, respectively. Moreover, the IC50 with H. pylori SS1 was 0.1 µM; in the data set with H. pylori ATCC 43504 it was 0.0501 µM. Further, the IC50 at 72 h in “Cytotoxicity assay” is 50.1 µM.
In general, MIC refers to the lowest concentration that inhibits growth of the organism. A low value points to a more susceptible organism. As to `COc1ccc([C@H](CO)Nc2ncnc3sc(-c4ccccc4)cc23)c(F)c1` [Compound 29, (R)-2-(2-fluoro-4-methoxyphenyl)-2-((6-phenylthieno[2,3-d]pyrimidin-4-yl)amino)ethan-1-ol], the MIC in data set [1] is at least 16 µg/mL. For the same compound, the IC50 was 0.0126 µM in the data set with H. pylori SS1 and 0.02 µM in the data set with H. pylori ATCC 43504. This compound gave an IC50 at 72 h in “Cytotoxicity assay” of 31.6 µM.
In turn, `COc1ccc([C@H](CN)Nc2ncnc3sc(-c4ccccc4)cc23)cc1F` [Compound 31, (R)-1-(3-fluoro-4-methoxyphenyl)-N^1-(6-phenylthieno[2,3-d]pyrimidin-4-yl)ethane-1,2-diamine] gave a minimum inhibitory concentration (MIC) in data set [1] of at least 16 µg/mL. Moreover, the IC50 with H. pylori SS1 was 1 µM; in the data set on H. pylori ATCC 43504 it was 3.16 µM. The “fold increase in H. pylori IC50 on substituting hydroxyl for primary amine” value in the data set on H. pylori SS1 (SS1, relative to 30) was over 79 fold; with H. pylori ATCC 43504 (ATCC 43504, relative to 30) it was over 79 fold. Moreover, the IC50 at 72 h in “Cytotoxicity assay” is 50.1 µM.
Regarding `OCCNc1ncnc2sc(-c3ccccc3)cc12` [Compound 9, 2-((6-phenylthieno[2,3-d]pyrimidin-4-yl)amino)ethan-1-ol], the figures for the IC50 in the data set with H. pylori SS1 and in the data set with H. pylori ATCC 43504 were 2 µM and 5.01 µM, respectively. In “Cytotoxicity assay”, this compound gave an IC50 at 72 h of 100 µM.
On the same counts, the results for `COc1ccc(CC(CO)Nc2ncnc3sc(-c4ccccc4)cc23)cc1` (centres unmarked) [Compound 24, 3-(4-methoxyphenyl)-2-((6-phenylthieno[2,3-d]pyrimidin-4-yl)amino)propan-1-ol] are 0.251 µM, 0.126 µM and 15.8 µM.
The like results for `CN(CCCO)c1ncnc2sc(-c3ccccc3)cc12` [Compound 8, 3-(methyl(6-phenylthieno[2,3-d]pyrimidin-4-yl)amino)propan-1-ol] were, in that order, 6.31 µM, 15.8 µM and 100 µM.
For the compound `OC[C@H](Nc1ncnc2sc(-c3ccccc3)cc12)c1ccccc1` [Compound 28, (R)-2-phenyl-2-((6-phenylthieno[2,3-d]pyrimidin-4-yl)amino)ethan-1-ol], the MIC in data set [1] is at least 16 µg/mL. Moreover, the values for the IC50 in the data set on H. pylori SS1 and in the data set on H. pylori ATCC 43504 were 0.01 µM and 0.0251 µM, respectively. For the same compound, the “MIC of resistant isolates relative to wildtype” value in data set [2] was found to be 8 fold. In the data set “Cytotoxicity assay”, the IC50 at 72 h is under 20 µM. Besides, the negative logarithm of the IC50 (pIC50) with H. pylori ATCC 43504 (ATCC43504) is 7.64.
With `COCC(C)Nc1ncnc2sc(-c3ccccc3)cc12` (centres unmarked) [Compound 14, N-(1-methoxypropan-2-yl)-6-phenylthieno[2,3-d]pyrimidin-4-amine], the IC50 in the data set with H. pylori SS1 is 0.398 µM; in the data set with H. pylori ATCC 43504, 1.26 µM. The same compound had an IC50 at 72 h in “Cytotoxicity assay” of 31.6 µM. Moreover, the “fold less potent than compound 10” value with H. pylori ATCC 43504 (ATCC43504) stood at 29 fold.
Take `CCC(O)CNc1ncnc2sc(-c3ccccc3)cc12` (centres unmarked) [Compound 17, 1-((6-phenylthieno[2,3-d]pyrimidin-4-yl)amino)butan-2-ol]: the values for the IC50 in the data set on H. pylori SS1 and in the data set with H. pylori ATCC 43504 were 0.251 µM and 0.794 µM, respectively. This compound showed an IC50 at 72 h in the data set “Cytotoxicity assay” of 39.8 µM.
On the same counts, the results for `COc1cccc(CNc2ncnc3sc(-c4ccccc4)cc23)c1OC` [Compound 23, N-(2,3-dimethoxybenzyl)-6-phenylthieno[2,3-d]pyrimidin-4-amine] are 0.501 µM, 1.58 µM and 25.1 µM.
For `CC(CO)Nc1ncnc2sc(-c3ccccc3)cc12` (centres unmarked) [Compound 10, 2-((6-phenylthieno[2,3-d]pyrimidin-4-yl)amino)propan-1-ol], in the data set on H. pylori SS1, the “fold greater potency than compound 1” value came to 20 fold and the IC50 is 0.0794 µM. In addition, the IC50 at 72 h in the data set “Cytotoxicity assay” was 100 µM. Besides, the “fold increase in potency over compound 1” value with H. pylori ATCC 43504 (ATCC43504) turned out to be 37 fold. For the same compound, in the data set on H. pylori ATCC 43504, the IC50 is 0.0398 µM.
Consider `COc1ccc([C@H](CO)Nc2ncnc3sc(-c4ccccc4)cc23)cc1` [Compound 26, (R)-2-(4-methoxyphenyl)-2-((6-phenylthieno[2,3-d]pyrimidin-4-yl)amino)ethan-1-ol], for which the minimal inhibitory concentration (MIC) in data set [1] was at least 16 µg/mL. Besides, the figures for the pIC50 with H. pylori SS1 (SS1) and in the data set on H. pylori ATCC 43504 (ATCC43504) were 8.17 and 8.00, respectively. Besides, the IC50 with H. pylori SS1 was 0.00631 µM; with H. pylori ATCC 43504, 0.01 µM. Moreover, the “fold increase in potency” value is over 69 fold in the data set with H. pylori SS1 (SS1 (stated for both strains), lead compounds relative to hits) and over 69 fold in the data set on H. pylori ATCC 43504 (ATCC 43504 (stated for both strains), lead compounds relative to hits). The IC50 at 72 h in “Cytotoxicity assay” is 15.8 µM.
With `OCCCCNc1ncnc2sc(-c3ccccc3)cc12` [Compound 15, 4-((6-phenylthieno[2,3-d]pyrimidin-4-yl)amino)butan-1-ol], the IC50 with H. pylori SS1 was 0.316 µM; in the data set with H. pylori ATCC 43504, 1.58 µM. The compound also showed an IC50 at 72 h in the data set “Cytotoxicity assay” of 126 µM.
`COc1ccc([C@H](CO)Nc2ncnc3sc(-c4ccccc4)cc23)cc1F` [Compound 30, (R)-2-(3-fluoro-4-methoxyphenyl)-2-((6-phenylthieno[2,3-d]pyrimidin-4-yl)amino)ethan-1-ol] displayed a minimal inhibitory concentration (MIC) in data set [1] of at least 16 µg/mL. Besides, the IC50 in the data set with H. pylori SS1 is 0.0126 µM; with H. pylori ATCC 43504, 0.0158 µM. In addition, the IC50 at 72 h in the data set “Cytotoxicity assay” is 31.6 µM.
